Test system: MS2 coat protein
Test: apparent Kd, MS2 coat protein; higher = weaker binding; RNA-MaP array; FMN 200 µM where present
Summary of the method: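 In 100 mM Tris-HCl pH 7.5, 80 mM KCl, 4 mM MgCl2, BSA, DTT, yeast tRNA and Tween-20, SNAP-549-labelled MS2 coat protein was titrated from 0.7 or 1.5 nM, doubling to 3 µM, over designs transcribed by stalled E. coli RNA polymerase on Illumina sequencing-chip clusters. This was done first without ligand, then with ligand held constant. After green signal was normalised to red-channel RNA signal and control-cluster median Fmax, the apparent Kd was taken as the median of filtered per-cluster binding-curve fits.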

[1] = designed as: ON switch for flavin mononucleotide, no ligand
[2] = ligand present: flavin mononucleotide, designed as: ON switch for flavin mononucleotide
[3] = designed as: OFF switch for flavin mononucleotide, no ligand
[4] = ligand present: flavin mononucleotide, designed as: OFF switch for flavin mononucleotide

Row | Sequence | apparent Kd [1] [nM] | apparent Kd [2] [nM] | apparent Kd [3] [nM] | apparent Kd [4] [nM]
1 | AUGGAUAUCACAGGAUAUGCCAUGGAUACCAUGGCAGAAGGGUGAUCCAUCCUAUGUAAAUACAUGAGGAUCACCCAUGUGUCC | 16.1 | 13.7 |  | 
2 | UCAUUGUCAGGAUAUCUUAAUAACGGUUCACUGUUUUAUUUGGAGAAGGGACAUGAGGAUCACCCAUGUUCCUG |  |  | 18.3 | 20.8
3 | GGUGCGUUUGUGAGGAUAUGCUGGUCCUUGGUUCGGCAGAAGGCACAUGAGGAUCACCCAUGUGGUGUCGUGCC |  |  | 35.1 | 77.5
4 | UGUUUUUAUGUGAGGAUAUGGGUUUGGUUGCGGGCUUAGAAGGUACAUGAGGAUCACCCAUGUACUUUGUGCAU |  |  | 16.4 | 17
5 | GUAACAUGAGGAUCACCCAUGUCGUGCUAGAUGAGUUCUGGUGAGGAUAUACAUGGUAAAUAACUGUAGAAGGCGCUGGGUACA | 132 | 105 |  | 
6 | GUGCUCGUGUGAGGAUAUGCCGCCGUUUCGGCUGCAGAAGGUGCUACGUUACAUGAGGAUCACCCAUGUCUCUGUUGUUUCGUG | 21 | 21.4 |  | 
7 | GCCAUCGGGUGAGGAUAUAAAAUUAUAAUUAAAUUAGAAGGCACCUCAUAAGACAUGAGGAUCACCCAUGUAGUUAAGAUGGCA | 87.6 | 29.5 |  | 
8 | CCUAUUAGAAAAUAGACGAAGUGGCCAGAAGGUGAAUGCCACAUGAGGAUCACCCAUGUUUCGAUCAAGGAUAUGGUUUCUCAC | 630 | 203 |  | 
9 | GUUGAAGUCACAGGAUAUACGUCGUCUGUUGCCGUAGAAGGGUGAACUCAGCCUGACCGUGACAUGAGGAUCACCCAUGUGACC | 15.3 | 19.6 |  | 
10 | GCGAGUAAAGCAGGAUAUCUAUUGUCUCUGUAACAUGAGGAUCACCCAUGUAGAGAAGGGCUUAGUCAUACAAUUCGAACUCGC |  |  | 7.86 | 7.32
11 | CAGUACUGAGGAUAUACAUGAGGAUCACCCAUGUGCCUUAGCUAGGAUACUAGCAUUAGUAGAAGGCAGUACUG |  |  | 14.1 | 158
12 | ACAUGAGGAUCACCCAUGUGAGGAUCUCCCAUGUUAUAUUUCAGAAGGCUCGUGUGUUUGAUGAGAGAGGAUAUGGAAUAUACG |  |  | 73.7 | 49.7
13 | ACAUGAGGAUCACCCAUGUAUUACAUGGUUAAGUUUAUUAACAGAAGGCGAAAAUACCACUUUUUCGAGGAUAUGUUUUCUAUA |  |  | 47.4 | 61.6
14 | AAUAAACAUGAGGAUCACCCAUGUAAGGAUAUGCGAACAAUAAGAAGACAAUAAUAAAGCAGAAGGUACAAGAG |  |  | 78.1 | 96.2
15 | CGCAAGUAUACAUGAGGAUCACCCAUGUCAGAAAGGGUAAUCAGAAGGUACAAUUAGAGAUAGAGUAAGGAUAUGAAAUUUGCG | 750 | 274 |  | 
16 | UGAACUAUGUAGAAGGCCCAUAUCUAUAUUUAGGGAGGAUAUACAUGAGGAUCACCCAUGUAUAGAGCGGGUGGACCCGUCACU |  |  | 39 | 72.1
17 | GGGUACAUCGGAGGAUAUCAUGCAAAUACAUGAGGAUCACCCAUGUCGAUGGAGACAUCGGAGAUUGAGAAGGCCGAUGUACCG | 21.9 | 5.5 |  | 
18 | GACAUGAGGAUCACCCAUGUCCAUGCAAGAGUAGUUGAGACCAGAAGGACCGUGCGGAAUGCAGGGUAGGAUAUGGAGCCCUCA | 36.8 | 9.38 |  | 
19 | GGGCCCGGAGGAUAUACAUGAGGAUCACCCAUGUACUCGGGCUCUAUUGGGCUCGGGUGUAGAAGGCCGGGCCC |  |  | 13.7 | 14.1
20 | AAAAAGUCAGGAUAUACAAAAGUGCGAAAGCACAAAAGGAAACAUGAGGAUCACCCAUGUAGAAGGGACAAGAA |  |  | 32.6 | 27.5
21 | UGUCGGAGAAGAGGAUAUUACAUGAGGAUCACCCAUGUAUGAACCAAUAGCUGGAAACAGCAAUGUAAGAAGGCUGCUCCGACA |  |  | 5.32 | 23.1
22 | GCACUGGAUGUAGGAUAUCAGGACGAUAAGUCCUGAGAAGGACAUGAGGAUCACCCAUGUAAAACUCAACCAGUGCAUAAUAUA |  |  | 14.5 | 18.5
23 | UGGUACUAGGGAGGAUAUGGGAAGAUACAUGAGGAUCACCCAUGUUUAAGAAUGCCGAGAGGCAACUAGAAGGCCCUAGUAGCU | 539 | 19.9 |  | 
